Here are results for four molecules from ChEMBL document CHEMBL1777792, “Synthesis and evaluation of indole-based new scaffolds for antimicrobial activities--identification of promising candidates” (Bioorg Med Chem Lett, 2011).

In experiment [1] the test system is Candida albicans. As to the kind of experiment: Antifungal activity against Candida albicans in yeast extract-peptone-glucose medium at 357 ug/ml after 48 hrs by disc diffusion assay in presence of 100 ug/ml of calcofluor white. It is filed as functional. The procedure, abridged: (§1)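 C. albicans cells at a set number were spread on YEPD agar, either plain or containing the cell-wall disruptant named in the line (SDS, Congo red or calcofluor white). Compound solution, or the reference solvent as control, was spotted onto 0.5 cm discs placed on the lawn. Plates were incubated at 30 °C and the inhibition zone diameter was measured.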

For experiment [2], the system named is Escherichia coli. The experiment in a line: Antibacterial activity against Escherichia coli harboring ampicillin-resistance gene encoding plasmid at 357 ug/ml after 24 hrs by disc diffusion assay. It is filed as functional. To be noted: read-out: DIZ. The procedure, abridged:
(§2)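 Disc diffusion used an E. coli strain carrying a plasmid that encodes an ampicillin-resistance gene. Inhibition zone diameters were recorded and compared against the corresponding solvent controls.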
For orientation: A growth-free zone around the sample is the usual read-out of agar diffusion tests.

The test system of experiment [3] is Candida albicans. As to the kind of experiment: Antifungal activity against Candida albicans in yeast extract-peptone-glucose medium at 357 ug/ml after 48 hrs by disc diffusion assay. It is filed as functional. To be noted: read-out: DIZ. In short, it runs like this:
as §1

For experiment [4], the system named is Candida albicans. As to the kind of experiment: Antifungal activity against Candida albicans in yeast extract-peptone-glucose medium at 357 ug/ml after 48 hrs by disc diffusion assay in presence of 150 ug/ml of congo red. It is filed as functional. The procedure, abridged: as §1
Experiment [5] relates to Candida albicans. As to the kind of experiment: Antifungal activity against Candida albicans in yeast extract-peptone-glucose medium at 257 ug/ml after 48 hrs by disc diffusion assay in presence of […]. It is filed as functional. To be noted: in the assay text read “20 ug/ml” for “150 ug/ml”. The procedure, abridged: (§3)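 Tests whether compounds enhance the toxicity of rhodamine 6G, a substrate of the Cdr1p/Cdr2p drug pumps. YEPD agar containing R6G spread with C. albicans. Compound and solvent spotted on 0.5 cm discs, incubated at 30 °C, and zone diameter read relative to solvent control.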

Experiment [6] relates to Candida albicans. As to the kind of experiment: Antifungal activity against Candida albicans in synthetic dextrose minimal medium after 48 hrs by ELISA based serial dilution method.
Experiment [7] relates to Candida albicans. The experiment in a line: Antifungal activity against Candida albicans in yeast extract-peptone-glucose medium at 257 ug/ml after 48 hrs by disc diffusion assay in presence of 0.01% of sodium dodecylsulphate. In kind it is functional. To be noted: read-out: DIZ. In short, it runs like this: (§4)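 Disc diffusion on YEPD agar containing a cell-wall-disrupting agent (SDS, Congo red or calcofluor white) and spread with a set number of C. albicans cells. Compound and reference solvent spotted on 0.5 cm discs. Incubated at 30 °C, then inhibition zone diameter measured against solvent.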

In experiment [8] the test system is Escherichia coli. The experiment in a line: Antibacterial activity against Escherichia coli harboring ampicillin-resistance gene encoding plasmid at 257 ug/ml after 24 hrs by disc diffusion assay. In kind it is functional. To be noted: read-out: DIZ. The procedure, abridged:
as §2

Experiment [9] concerns Candida albicans. As to the kind of experiment: Antifungal activity against Candida albicans in yeast extract-peptone-glucose medium at 257 ug/ml after 48 hrs by disc diffusion assay in presence of 100 ug/ml of calcofluor white. It is filed as functional. In short, it runs like this: as §4
Experiment [10] has as its system Candida albicans. The experiment in a line: Antifungal activity against Candida albicans in yeast extract-peptone-glucose medium at 257 ug/ml after 48 hrs by disc diffusion assay. In kind it is functional. To be noted: read-out: DIZ. The procedure, abridged:
(§5)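 Solid-phase assay on YEPD agar spread with a set number of C. albicans cells. Compound solution and reference solvent spotted onto 0.5 cm discs. Plates incubated at 30 °C, and inhibition zone diameter measured against solvent control.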

Experiment [11] deals with Candida albicans. The experiment in a line: Antifungal activity against Candida albicans in yeast extract-peptone-glucose medium at 257 ug/ml after 48 hrs by disc diffusion assay in presence of 150 ug/ml of congo red. In kind it is functional. In short, it runs like this: as §4
In experiment [12] the test system is Candida albicans. The experiment in a line: Antifungal activity against Candida albicans in yeast extract-peptone-glucose medium at 187 ug/ml after 48 hrs by disc diffusion assay. It is filed as functional. To be noted: read-out: DIZ. The procedure, abridged:
as §1

Experiment [13] relates to Candida albicans. The experiment in a line: Antifungal activity against Candida albicans in yeast extract-peptone-glucose medium at 187 ug/ml after 48 hrs by disc diffusion assay in presence of 150 ug/ml of congo red. In kind it is functional. In short, it runs like this: as §1
In experiment [14] the test system is Candida albicans. The experiment in a line: Antifungal activity against Candida albicans in yeast extract-peptone-glucose medium at 187 ug/ml after 48 hrs by disc diffusion assay in presence of 100 ug/ml of calcofluor white. It is filed as functional. In short, it runs like this: as §1
For experiment [15], the system named is Candida albicans. The experiment in a line: Antifungal activity against Candida albicans in yeast extract-peptone-glucose medium at 187 ug/ml after 48 hrs by disc diffusion assay in presence of […]. In kind it is functional. In short, it runs like this:
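This is a C. albicans disc diffusion on YEPD agar containing rhodamine 6G, a substrate of the Cdr1p/Cdr2p ATP-dependent efflux pumps, to test for enhanced R6G toxicity. A set number of cells was spread, and 0.5 cm discs were spotted with compound solution or reference solvent. Plates were incubated at 30 °C and the zone diameter was measured.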

The subject of experiment [16] is Candida albicans. The experiment in a line: Antifungal activity against Candida albicans in yeast extract-peptone-glucose medium at 187 ug/ml after 48 hrs by disc diffusion assay in presence of 0.01% of sodium dodecylsulphate. In kind it is functional. To be noted: read-out: DIZ. In short, it runs like this:
as §1

Experiment [17] concerns Escherichia coli. As to the kind of experiment: Antibacterial activity against Escherichia coli harboring ampicillin-resistance gene encoding plasmid at 187 ug/ml after 24 hrs by disc diffusion assay. It is filed as functional. To be noted: read-out: DIZ. The procedure, abridged: as §2
The subject of experiment [18] is Escherichia coli. As to the kind of experiment: Antibacterial activity against Escherichia coli harboring ampicillin-resistance gene encoding plasmid at 600 ug/ml after 24 hrs by disc diffusion assay. It is filed as functional. To be noted: read-out: DIZ. In short, it runs like this:
as §2

Experiment [19] relates to Candida albicans. As to the kind of experiment: Antifungal activity against Candida albicans in yeast extract-peptone-glucose medium at 600 ug/ml after 48 hrs by disc diffusion assay in presence of […]. To be noted: in the assay text read “20 ug/ml” for “150 ug/ml”. It is filed as functional. The procedure, abridged:
as §3

Experiment [20] relates to Candida albicans. The experiment in a line: Antifungal activity against Candida albicans in yeast extract-peptone-glucose medium at 600 ug/ml after 48 hrs by disc diffusion assay in presence of 0.01% of sodium dodecylsulphate. It is filed as functional. To be noted: read-out: DIZ. The procedure, abridged:
as §4

Experiment [21] deals with Candida albicans. As to the kind of experiment: Antifungal activity against Candida albicans in yeast extract-peptone-glucose medium at 600 ug/ml after 48 hrs by disc diffusion assay in presence of 100 ug/ml of calcofluor white. It is filed as functional. In short, it runs like this:
as §4

Experiment [22] deals with Candida albicans. As to the kind of experiment: Antifungal activity against Candida albicans in yeast extract-peptone-glucose medium at 600 ug/ml after 48 hrs by disc diffusion assay. It is filed as functional. To be noted: read-out: DIZ. The procedure, abridged:
as §5

The subject of experiment [23] is Candida albicans. As to the kind of experiment: Antifungal activity against Candida albicans in yeast extract-peptone-glucose medium at 600 ug/ml after 48 hrs by disc diffusion assay in presence of 150 ug/ml of congo red. In kind it is functional. The procedure, abridged:
as §4

SMILES strings stand for the structures.

For the molecule `O=C(C(=O)N1CCOCC1)c1cn(CCCCCCn2cc(C(=O)C(=O)N3CCOCC3)c3ccccc32)c2ccccc12`, the “diameter of the inhibition zone (DIZ)” value in experiment [1] and in experiment [4] was 6.5 mm each time. Further, the zone of inhibition at 357 µg/mL in experiment [2] amounted to 7.5 mm; in [3] it was 5.5 mm.

For `O=C(C(=O)N1CCCC1)c1cn(CCCn2cc(C(=O)C(=O)N3CCCC3)c3cc(Br)ccc32)c2ccc(Br)cc12`, the “diameter of the inhibition zone (DIZ)” value is reported as 12 mm in experiment [5], 11.5 mm in experiment [9] and 11.5 mm in experiment [11]. For the same molecule, the midpoint of inhibition in experiment [6], the IC50, lay at 29.2 mM. The zone of inhibition at 257 µg/mL is 11.5 mm in [7], 13.5 mm in experiment [8] and 11.5 mm in experiment [10].

Take `O=C(C(=O)N1CCCC1)c1cn(Cc2ccc(Cn3cc(C(=O)C(=O)N4CCCC4)c4ccccc43)cc2)c2ccccc12`: the values for the zone of inhibition at 187 µg/mL in experiment [12], in [16] and in [17] were 7.5 mm, 8 mm and 7 mm, respectively. The “diameter of the inhibition zone (DIZ)” value in experiment [13] is given as 7 mm; in [14], 6.5 mm; in experiment [15] it was 7 mm.

`O=C(NCc1ccccc1)C(=O)c1cn(Cc2ccc(Cn3cc(C(=O)C(=O)NCc4ccccc4)c4ccccc43)cc2)c2ccccc12` yielded an IC50 in [6] of 0.02 mM. For the same molecule, the zone of inhibition at 600 µg/mL in experiment [18] worked out at 9 mm; in experiment [20] it was 12.5 mm; in [22], 12.5 mm. Also, the “diameter of the inhibition zone (DIZ)” value in [19] was 11 mm; in [21] it was 11.5 mm; in experiment [23] it was 10.5 mm.

The term IC50 denotes the concentration at which inhibition is half-maximal. A high value points to weaker potency.
